Experiments:
[1] = format: in vivo; details: Pt in plasma, rat, intravenous
[2] = Pt excretion in urine and feces by atomic absorption spectroscopy; format: in vivo, rat; details: 24 h after intravenous administration
[3] = Cold sensitivity/hyperalgesia; format: in vivo, rats; details: hindpaw withdrawal latency, 4.5 °C water
Procedure, shortened: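 One rat hindpaw per immersion was placed in cold (4.5 °C) water. Paw-withdrawal latency was timed with a 1/100 s digital timer, with a 20 s maximum cutoff.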

[4] = Sensitivity to noxious heat; format: in vivo, rats; details: hind paws
Procedure, shortened: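 After 15 min acclimation, radiant heat was applied to the rat hindpaw with a thermal paw stimulator. Intensity was set so vehicle-treated rats lifted or licked the paw at about 10 s. Withdrawal latency was recorded with a 20 s cutoff.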

Histopathology = format: in vivo, female Balb/c mice; details: H&E, day 28 after intravenous administration, mice
Procedure, shortened: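 Liver and kidney were fixed in 4% paraformaldehyde, moved to 70% ethanol after 20 h, and paraffin-embedded. Serial 8 μm medio-lateral sections were H&E-stained and examined by light microscopy at x20.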

MCF-7 cells = assay: Xenograft model of breast cancer; format: in vivo, BALB/c nude mice
Procedure, shortened: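 Female nude BALB/c mice (6 wk, 20–30 g, pathogen-free) received 7.5 × 10^6 MCF-7 cells in the right flank. Cells were cultured in DMEM with 10% FBS and penicillin/streptomycin. Tumors grew 4 weeks without hormone, then weekly s.c. 17β-oestradiol valerate (0.1 mg/kg, sesame oil). At ~100 mm3, mice were randomized and given a single i.v. dose (5 or 10 mg/kg) or saline. Calliper volumes, (L×W²)/2, were taken every 3 days for 30 days; ANOVA/t-test, P<0.05.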

N.N.[Cl][Pt][Cl] [cisplatin]
AUC0–24 [1]: 40.38±6.2 h-μg/ml | CL [1]: 7.98 ± 1.2 mL/h | Cmax [1]: 22620 ± 1800 ng/mL | 24-h cumulative Pt excretion [2]: 31.6±3.4% | cold hyperalgesia / hindpaw sensitivity to cold [3]: significantly increased | thermal response / hindpaw sensitivity to noxious heat [4]: significantly increased | histopathological changes in kidneys (Histopathology): focal subcapsular tubular vacuolization, dilated subcapsular space and consistent basophilia | histopathological changes in liver (Histopathology): dilated intra-lobular spaces and evident edema | average tumor volume (MCF-7 cells; 10 mg/kg single intravenous, after 30 days, saline 249.32±43.97): 233.67±50.71 mm^3 | reduction of tumor mass (MCF-7 cells; solid tumor-bearing mice): ~10%

From publication PMC4040677 (Cell Death & Disease, 2014)
